According to ChEMBL document CHEMBL2169884, “Novel inhibitors of heat shock protein Hsp70-mediated luciferase refolding that bind to DnaJ” (Bioorg Med Chem, 2012):
Active and inactive are the calls of the source. The rule behind the calls is not given here.

What was measured:
[1] = Inhibition of human HSP70/DnaJ-mediated luciferase refolding after 10 mins by liquid scintillation counting
In short: (§1)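 Luciferase (0.5 mg/mL) denatured in 6 M guanidine HCl in buffer A (25 mM Hepes pH 7.4, 50 mM potassium acetate, 5 mM DTT), 60 min at RT, then diluted 1:20. Refolding mixture: 0.5 µM Hsp70, 60 nM DnaJ, 125 ng denatured luciferase with compound in buffer containing 0.1 mM ATP, creatine phosphate and creatine phosphokinase. Incubated 1 h; DnaJ, luciferase or ATP varied in mechanism runs. Aliquots read by luciferin luminescence after 10 min. IC50 is the geometric mean of ≥3 determinations.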

[2] = Inhibition of luciferase refolding in rabbit reticulocyte lysate preincubated for 30 mins measured after 1 hr by liquid scintillation counting
[3] = tested on: HeLa; assay: Induction of Hsp70 in human HeLa cells at 10 uM after overnight incubation by solid state immuno assay relative to 17-AAG; assay type: functional
In short: (§2)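 HeLa or A172 cells treated overnight with compound; Hsp70 levels measured by solid-state immunoassay, with stimulation expressed relative to 1 µM 17-AAG as positive control.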

[4] = tested on: A 172; assay: Induction of Hsp70 in human A172 cells at 10 uM after overnight incubation by solid state immuno assay relative to 17-AAG; assay type: functional; in short: as §2
[5] = Effect on luciferase activity up to 300 uM
[6] = organism: Homo sapiens; assay: Inhibition of human HSP70/DnaJ-mediated luciferase refolding after 10 mins by liquid scintillation counting in presence of up to 10 mM of ATP; in short: as §1
[7] = Binding affinity to DnaJ assessed as rightward shift in melting temperature by thermal denaturation assay
[8] = organism: Homo sapiens; assay: Inhibition of human Hsp70-mediated ATPase activity at 10 uM
[9] = organism: Homo sapiens; assay: Binding affinity to human Hsp70 assessed as rightward shift in melting temperature by thermal denaturation assay
[10] = Binding affinity to DnaJ assessed as rightward shift in melting temperature at 10 to 30 uM by thermal denaturation assay
[11] = organism: Homo sapiens; assay: Inhibition of DnaJ-mediated stimulation of human Hsp70 ATPase activity at 10 uM; details: 0.1 to 3.2 uM, in the assay text read “at 0.1 to 3.2 uM” for “at 10 uM”
In short: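 Hsp70 (300 nM) incubated with 3.2 µM ATP and DnaJ (0.1–320 nM) at 37 °C for 5–40 min in pH 7.4 HEPES buffer with KCl, EGTA and MgCl2. Reactions stopped with EDTA stop buffer containing ADP tracer and antibody. ADP detected by Transcreener fluorescence (ex 580, em 620 nm).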

[12] = organism: Homo sapiens; assay: Inhibition of human HSP70/DnaJ-mediated luciferase refolding after 10 mins by liquid scintillation counting in presence of 0.1 to 10 µg/mL of denatured luciferase; in short: as §1
[13] = Binding affinity to DnaJ assessed as rightward shift in melting temperature at 3.2 to 32 uM by thermal denaturation assay
[14] = organism: Homo sapiens; assay: Binding affinity to human Hsp70 assessed as rightward shift in melting temperature at 3.2 to 32 uM by thermal denaturation assay

IC50 [1] [µM]	IC50 [2] [µM]	Activity [5]	Compound	Activity [3] [%]	Activity [4] [%]	also measured
0.6			CCCOC(=O)c1cccc(NC(=O)COc2ccccc2Cl)c1			
> 100	4	inactive	Clc1ccc(Nc2nc(-c3cccs3)cs2)cc1	<10	<10	
0.95			COC(=O)c1cccc(NC(=O)COc2cc(Cl)ccc2Cl)c1			
0.13			CCCCOC(=O)c1cccc(NC(=O)COc2ccc(Cl)cc2Cl)c1			inhibition [6]: Active; Activity [7]: Dose-dependent effect; inhibition [8]: inactive; Activity [9]: inactive; Tm(app) [10]: 2 °C; inhibition [11]: Active; inhibition [12]: inactive
0.62	0.81	inactive	CCOC(=O)c1cccc(NC(=O)COc2ccccc2Cl)c1	<10	<10	
22	1.1	inactive	c1ccc(Nc2nc(-c3cccs3)cs2)cc1	<10	<10	
> 100	8.8	inactive	Clc1ccccc1C1Oc2ccccc2-c2cc(-c3ccco3)nn21 (centres undefined)	<10	<10	
> 30	4.3	inactive	CCCCCOC(=O)C1=C(C)NC2(O)c3ccccc3C(=O)C12O (centres undefined)	<10	<10	
> 32			CCOC(=O)c1cccc(NC(=O)COc2ccc(Cl)cc2)c1			
> 32			COC(=O)c1cccc(NC(=O)COc2ccc(Cl)cc2Cl)c1			Activity [13]: inactive; Activity [14]: inactive
